# In ChEMBL document CHEMBL1125417, “Development of a series of phenyltetrazole leukotriene D4 (LTD4) receptor antagonists” (J Med Chem, 1992):
# Activity calls are given as the source filed them. No cut-off for these calls is given here.
# Tested on: Cysteinyl leukotriene receptor 1 (Cavia porcellus)
# Assay: Antagonist activity tested against Cysteinyl leukotriene D4 receptor
row,pKB,Compound
1,7.02,O=C(O)c1ccccc1Cn1nnc(-c2cccc(CSc3ccc4ccccc4n3)c2)n1
2,6.91,c1ccc(CCCCOc2ccc(-c3nnn(CCCCc4nnn[nH]4)n3)cc2)cc1
3,5.92,FC(F)(F)CCCCOc1ccc(-c2nnn(CCCCc3nnn[nH]3)n2)cc1
4,6.51,c1ccc(CCOc2ccc(-c3nnn(CCCCc4nnn[nH]4)n3)cc2)cc1
5,6.24,c1ccc(CCCCOc2ccc(-c3nnn(CCCCCCc4nnn[nH]4)n3)cc2)cc1
6,6.2,O=C(O)c1cccc(Cn2nnnc2-c2cccc(CSc3ccc4ccccc4n3)c2)c1
7,inactive,c1cc(-c2nnn(CCCCc3nnn[nH]3)n2)ccc1OCCCCc1nn[nH]n1
8,6.31,c1ccc(CCCCOc2ccc(-c3nnnn3CCCCc3nnn[nH]3)cc2)cc1
9,5.7,c1ccc(CCCCOc2ccc(-c3nnn(CCCCCCCCc4nnn[nH]4)n3)cc2)cc1
10,6.57,c1cc(CSc2ccc3ccccc3n2)cc(-c2nnn(CCCCc3nnn[nH]3)n2)c1
11,5.62,O=C(O)c1cccc(Cn2nnc(-c3cccc(CSc4ccc5ccccc5n4)c3)n2)c1
12,5.9,c1ccc(CCCCCOc2ccc(-c3nnn(CCCCc4nnn[nH]4)n3)cc2)cc1
13,5.38,c1ccc(CCCCOc2cccc(-c3nnn(CCCCc4nnn[nH]4)n3)c2)cc1
14,5.86,Cc1ccccc1S(=O)(=O)NC(=O)NC(=O)CCCCn1nnc(-c2ccc(OCCCCc3ccccc3)cc2)n1
15,5.92,Cc1ccccc1S(=O)(=O)NC(=O)CCCCn1nnc(-c2ccc(OCCCCc3ccccc3)cc2)n1
16,5.96,c1ccc(CCCCOc2ccc(-c3nnn(CCCCCCCc4nnn[nH]4)n3)cc2)cc1
17,5.8,c1ccc(CCCCn2nnc(-c3ccc(OCCCCc4nnn[nH]4)cc3)n2)cc1
18,5.88,O=C(O)c1ccc(Cn2nnc(-c3cccc(CSc4ccc5ccccc5n4)c3)n2)cc1
19,5.87,O=C(O)c1ccccc1Cn1nnc(-c2ccc(CSc3ccc4ccccc4n3)cc2)n1
20,5.52,CCCOc1ccc(-c2nnn(CCCCc3nnn[nH]3)n2)cc1
21,6.1,N#CNC(=O)CCCCn1nnc(-c2ccc(OCCCCc3ccccc3)cc2)n1
22,6.79,c1ccc(CCCOc2ccc(-c3nnn(CCCCc4nnn[nH]4)n3)cc2)cc1
23,5.92,c1ccc(CCCCOc2ccc(-c3nn[nH]n3)cc2)cc1

# Molecular target: T1, Cysteinyl leukotriene receptor 1 (Cavia porcellus) (UniProt Q2NNR5)
# T1 sequence (whole entry): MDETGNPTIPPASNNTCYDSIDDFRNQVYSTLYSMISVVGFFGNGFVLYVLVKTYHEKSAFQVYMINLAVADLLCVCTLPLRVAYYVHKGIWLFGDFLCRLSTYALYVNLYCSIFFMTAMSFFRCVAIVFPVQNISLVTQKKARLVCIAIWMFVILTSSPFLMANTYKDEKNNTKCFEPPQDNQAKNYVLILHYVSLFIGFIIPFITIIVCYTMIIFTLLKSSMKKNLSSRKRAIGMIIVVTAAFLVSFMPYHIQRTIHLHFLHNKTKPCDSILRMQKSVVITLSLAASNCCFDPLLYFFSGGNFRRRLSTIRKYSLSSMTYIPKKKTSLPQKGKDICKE
# Assay: Antagonistic activity against leukotriene D4 (LTD4) receptor
# Assay type: functional
# Summary of the method: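 Isolated tissue strips in baths of physiological salt solution (mM: NaCl 118.2, NaHCO₃ 24.8, dextrose 10.0, Ca²⁺ 1.2) at 37 °C, gassed with 95% O₂/5% CO₂, under 0.5 g resting tension. Cumulative LTD₄ concentration–response curves were recorded. Each antagonist was in contact with the tissue for 30 min before the final LTD₄ curve.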
row,pKB,Compound
1,6.36,c1ccc2oc(COc3ccc(-c4nnn(CCCCc5nnn[nH]5)n4)cc3)cc2c1
2,5.97,O=C(O)CCCCn1nnc(-c2ccc(OCCCCc3ccccc3)cc2)n1
3,6.68,c1ccc2nc(COc3ccc(-c4nnn(CCCCc5nnn[nH]5)n4)cc3)ccc2c1
4,5.43,FC(F)(F)CCCCCCCOc1ccc(-c2nnn(CCCCc3nnn[nH]3)n2)cc1
5,5.83,c1ccc(CCCCCCOc2ccc(-c3nnn(CCCCc4nnn[nH]4)n3)cc2)cc1
6,5.09,CCCCCCCCCCOc1ccc(-c2nnn(CCCCc3nnn[nH]3)n2)cc1
7,5.82,FC(F)(F)CCCCCOc1ccc(-c2nnn(CCCCc3nnn[nH]3)n2)cc1
8,5.41,NC(=O)CCCCn1nnc(-c2ccc(OCCCCc3ccccc3)cc2)n1
9,6.54,c1ccc(CCCCOc2ccc(-c3nnn(CCCCCc4nnn[nH]4)n3)cc2)cc1
10,6.86,c1ccc(CCCCOc2ccc(-c3nnn(CCCc4nnn[nH]4)n3)cc2)cc1
